Experiment [1] has as its system Mythimna separata. Nature of the experiment: In vivo insecticidal activity against pre-third-instar larval stage of Mythimna separata (Oriental armyworm) in corn leaves assessed as induction of loss of body liquid at 1 mg/ml treated for 3 secs before larval infestation on corn leaves measured after 48 hr by leaf-dipping method. The experiment is classed as functional, organism-based. An outline of the steps: (§1)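 Leaf-dipping bioassay on pre-third-instar Mythimna separata larvae, with compounds applied at 1 mg/mL. Toosendanin, a commercial insecticide from Melia azedarach, served as the positive control.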

Experiment [2] concerns Mythimna separata. Nature of the experiment: In vivo insecticidal activity against pre-third-instar larval stage of Mythimna separata (Oriental armyworm) in corn leaves assessed as induction of larval immobility at 1 mg/ml treated for 3 secs before larval infestation on corn leaves measured after 48 hr by leaf-dipping method. The experiment is classed as functional, organism-based. In a few lines:
as §1

The test system of experiment [3] is Mythimna separata. Nature of the experiment: In vivo insecticidal activity against pre-third-instar larval stage of Mythimna separata (Oriental armyworm) in corn leaves assessed as reduction in larval movement at 1 mg/ml treated for 3 secs before larval infestation on corn leaves measured after 24 hr by leaf-dipping method. The experiment is classed as functional, organism-based. In a few lines: as §1

Experiment [4] deals with Mythimna separata. The experiment can be described thus: In vivo insecticidal activity against pre-third-instar larval stage of Mythimna separata (Oriental armyworm) in corn leaves assessed as corrected mortality rate at 1 mg/ml treated for 3 secs before larval infestation on corn leaves measured after 30 days by leaf-dipping method. The experiment is classed as functional. The settings on record: 720 h. In a few lines: as §1

For experiment [5], the system named is Mythimna separata. Nature of the experiment: In vivo insecticidal activity against pre-third-instar larval stage of Mythimna separata (Oriental armyworm) in corn leaves assessed as corrected mortality rate at 1 mg/ml treated for 3 secs before larval infestation on corn leaves measured after 20 days by leaf-dipping method. The experiment is classed as functional. The settings on record: 480 h. In a few lines: as §1

The subject of experiment [6] is Mythimna separata. The experiment can be described thus: In vivo insecticidal activity against pre-third-instar larval stage of Mythimna separata (Oriental armyworm) in corn leaves assessed as corrected mortality rate at 1 mg/ml treated for 3 secs before larval infestation on corn leaves measured after 10 days by leaf-dipping method. It is filed as functional. Particulars: 240 h. An outline of the steps:
as §1

Experiment [7] deals with Mythimna separata. The experiment can be described thus: In vivo insecticidal activity against pre-third-instar larval stage of Mythimna separata (Oriental armyworm) in corn leaves assessed as induction of molting to abnormal pupae at 1 mg/ml treated for 3 secs before larval infestation on corn leaves measured after 48 hr by leaf-dipping method. It is filed as functional, organism-based. An outline of the steps:
as §1

For experiment [8], the system named is Mythimna separata. Nature of the experiment: In vivo insecticidal activity against pre-third-instar larval stage of Mythimna separata (Oriental armyworm) in corn leaves assessed as inhibition of adult emergence at 1 mg/ml treated for 3 secs before larval infestation on corn leaves by leaf-dipping method. The experiment is classed as functional, organism-based. In a few lines: as §1

For experiment [9], the system named is Mythimna separata. The experiment can be described thus: In vivo insecticidal activity against pre-third-instar larval stage of Mythimna separata (Oriental armyworm) in corn leaves assessed as inhibition of larval pupation at 1 mg/ml treated for 3 secs before larval infestation on corn leaves by leaf-dipping method. It is filed as functional, organism-based. In a few lines:
as §1

Among the data in ChEMBL document CHEMBL3045347, “Natural products-based insecticidal agents 5. Design, semisynthesis and insecticidal activity of novel 4'-substituted benzenesulfonate derivatives of 4-deoxypodophyllotoxin against Mythimna separata Walker in vivo” (2010) are Activity and mortality values, retold here.

Calls of active or inactive are those of the source. The rule behind the calls is not given here.

A word on the mortality: it is the percentage killed. On to `COc1ccc(S(=O)(=O)Oc2c(OC)cc([C@@H]3c4cc5c(cc4C[C@H]4COC(=O)[C@@H]43)OCO5)cc2OC)cc1`, for which the outcome in the experiment with Mythimna separata [1], with Mythimna separata [2], with Mythimna separata [3], in the experiment on Mythimna separata [7], in the experiment on Mythimna separata [8] and in the experiment with Mythimna separata [9] was Active. The results for the mortality at 1000 µg/mL with Mythimna separata [4], in the experiment with Mythimna separata [5] and in the experiment on Mythimna separata [6] were 46.4%, 37.9% and 33.3%, respectively.
On to `CCc1ccc(S(=O)(=O)Oc2c(OC)cc([C@@H]3c4cc5c(cc4C[C@H]4COC(=O)[C@@H]43)OCO5)cc2OC)cc1`, for which the result with Mythimna separata [1], with Mythimna separata [2], in the experiment with Mythimna separata [3], in the experiment on Mythimna separata [7], with Mythimna separata [8] and in the experiment on Mythimna separata [9] was Active. Besides, the results for the mortality at 1000 µg/mL with Mythimna separata [4], with Mythimna separata [5] and in the experiment with Mythimna separata [6] were 35.7%, 27.6% and 13.3%, respectively.
For `COc1cc([C@@H]2c3cc4c(cc3C[C@H]3COC(=O)[C@@H]32)OCO4)cc(OC)c1OS(=O)(=O)c1ccccc1`, the outcome with Mythimna separata [1], in the experiment with Mythimna separata [2], in the experiment with Mythimna separata [3], in the experiment with Mythimna separata [7], in the experiment with Mythimna separata [8] and with Mythimna separata [9] was Active. Further, the mortality at 1000 µg/mL in the experiment on Mythimna separata [4] came to 35.7%; in the experiment with Mythimna separata [5] it was 13.8%; with Mythimna separata [6], 16.7%.
For `COc1cc([C@@H]2c3cc4c(cc3C[C@H]3COC(=O)[C@@H]32)OCO4)cc(OC)c1OS(=O)(=O)c1ccc(Br)cc1`, the result with Mythimna separata [1], in the experiment with Mythimna separata [2], in the experiment on Mythimna separata [3], in the experiment with Mythimna separata [7], in the experiment with Mythimna separata [8] and in the experiment with Mythimna separata [9] was Active. The mortality at 1000 µg/mL with Mythimna separata [4] was found to be 50%; in the experiment on Mythimna separata [5] it was 31%; with Mythimna separata [6], 20%.
As for `COc1cc([C@@H]2c3cc4c(cc3C[C@H]3COC(=O)[C@@H]32)OCO4)cc(OC)c1OS(=O)(=O)c1ccc(C)cc1`, the result in the experiment with Mythimna separata [1], with Mythimna separata [2], with Mythimna separata [3], in the experiment on Mythimna separata [7], with Mythimna separata [8] and in the experiment on Mythimna separata [9] was Active. Moreover, the mortality at 1000 µg/mL with Mythimna separata [4] worked out at 21.4%; in the experiment with Mythimna separata [5] it was 10.3%; in the experiment on Mythimna separata [6], 3.3%.
In the case of `COc1cc([C@@H]2c3cc4c(cc3C[C@H]3COC(=O)[C@@H]32)OCO4)cc(OC)c1OC` [DESOXYPODOPHYLLOTOXIN], the result with Mythimna separata [1], in the experiment on Mythimna separata [2], with Mythimna separata [3], in the experiment on Mythimna separata [7], with Mythimna separata [8] and in the experiment with Mythimna separata [9] was Active. The figures for the mortality at 1000 µg/mL in the experiment with Mythimna separata [4], with Mythimna separata [5] and with Mythimna separata [6] were 39.3%, 20.7% and 16.7%, respectively.
Take `COc1cc([C@@H]2c3cc4c(cc3C[C@H]3COC(=O)[C@@H]32)OCO4)cc(OC)c1O` [4'-DEMETHYLDEOXYPODOPHYLLOTOXIN]: the outcome in the experiment with Mythimna separata [1], with Mythimna separata [2], in the experiment with Mythimna separata [3], in the experiment with Mythimna separata [7], in the experiment on Mythimna separata [8] and in the experiment on Mythimna separata [9] was Active. Moreover, the values for the mortality at 1000 µg/mL in the experiment on Mythimna separata [4], with Mythimna separata [5] and with Mythimna separata [6] were 21.4%, 13.8% and 10%, respectively.
As for `COc1cc([C@@H]2c3cc4c(cc3C[C@H]3COC(=O)[C@@H]32)OCO4)cc(OC)c1OS(=O)(=O)c1ccc(Cl)cc1`, the result with Mythimna separata [1], in the experiment with Mythimna separata [2], in the experiment with Mythimna separata [3], in the experiment on Mythimna separata [7], in the experiment with Mythimna separata [8] and in the experiment with Mythimna separata [9] was Active. Besides, the mortality at 1000 µg/mL was found to be 25% in the experiment on Mythimna separata [4], 10.3% in the experiment with Mythimna separata [5] and 10% in the experiment on Mythimna separata [6].
Regarding `COc1cc([C@@H]2c3cc4c(cc3C[C@H]3COC(=O)[C@@H]32)OCO4)cc(OC)c1OS(=O)(=O)c1ccc(Cl)c([N+](=O)[O-])c1`, the result in the experiment on Mythimna separata [1], in the experiment with Mythimna separata [2], in the experiment on Mythimna separata [3], in the experiment with Mythimna separata [7], in the experiment on Mythimna separata [8] and in the experiment on Mythimna separata [9] was Active. Moreover, the mortality at 1000 µg/mL in the experiment on Mythimna separata [4] was 42.9%; with Mythimna separata [5], 20.7%; in the experiment on Mythimna separata [6] it was 3.3%.
In the case of `COc1cc([C@@H]2c3cc4c(cc3C[C@H]3COC(=O)[C@@H]32)OCO4)cc(OC)c1OS(=O)(=O)c1cccc([N+](=O)[O-])c1`, the result in the experiment on Mythimna separata [1], in the experiment on Mythimna separata [2], in the experiment with Mythimna separata [3], in the experiment with Mythimna separata [7], in the experiment on Mythimna separata [8] and in the experiment on Mythimna separata [9] was Active. Besides, the results for the mortality at 1000 µg/mL with Mythimna separata [4], in the experiment on Mythimna separata [5] and in the experiment with Mythimna separata [6] were 60.7%, 27.6% and 26.7%, respectively.
In the case of `CC(=O)O[C@@H]1C[C@H](O)[C@@]23CO[C@@H](O)[C@]1(C)[C@@H]2C[C@@H](O)[C@]1(C)[C@@H]3C(=O)[C@H](OC(C)=O)[C@@]2(C)[C@H](c3ccoc3)C[C@H]3O[C@]321` [TOOSENDANIN], the mortality at 1000 µg/mL in the experiment on Mythimna separata [4] amounted to 46.4%; with Mythimna separata [5] it was 34.5%; with Mythimna separata [6] it was 30%.
